The molecules below were run against NAD-dependent protein deacylase sirtuin-5, mitochondrial (Homo sapiens, UniProt Q9NXA8) (assay: Inhibition of SIRT5).
In short: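 Recombinant SIRT5 at 50 ng/well (~30 nM, 50 μL) with succinyllysine AMC substrate and NAD in Tris-Cl pH 8.0/BSA buffer. Inhibitor dilutions were prepared in assay buffer from DMSO stocks. IC50 from nonlinear regression of dose–response, two assays in duplicate.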

Chain of NAD-dependent protein deacylase sirtuin-5, mitochondrial (Q9NXA8 whole entry): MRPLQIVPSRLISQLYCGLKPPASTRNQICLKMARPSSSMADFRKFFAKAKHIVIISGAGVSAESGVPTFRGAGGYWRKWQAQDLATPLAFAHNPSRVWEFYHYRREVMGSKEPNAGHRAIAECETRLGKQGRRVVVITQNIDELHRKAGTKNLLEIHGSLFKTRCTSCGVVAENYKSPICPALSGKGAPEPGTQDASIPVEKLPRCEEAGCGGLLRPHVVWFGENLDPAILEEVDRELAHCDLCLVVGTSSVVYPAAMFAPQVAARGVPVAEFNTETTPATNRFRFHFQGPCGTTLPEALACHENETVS

IC50, > 100 µM:
O=C(O)CCCc1ccccc1
N#C/C(=C\c1ccc(-c2cc(Cl)ccc2Cl)o1)C(=O)Nc1cccc2ncccc12
CC(NC(=O)c1ccccc1/N=C/c1c(O)ccc2ccccc12)c1ccccc1 (centres undefined) [SIRTINOL]
O=C(CCCCCCC(=O)Nc1ccccc1)NO [VORINOSTAT]
